Source: ChEMBL document CHEMBL1141609, “Combinatorial synthesis of anilinoanthraquinone derivatives and evaluation as non-nucleotide-derived P2Y2 receptor antagonists” (Bioorg Med Chem Lett, 2008)

Experiments:
P2Y purinoceptor 2 [1] = target: P2Y purinoceptor 2 (Mus musculus, UniProt P35383); assay: Antagonist activity at mouse P2Y2 receptor in mouse NG108-15 cells assessed as inhibition of UTP-induced calcium mobilization; type: functional, cell-based
Method in brief: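 Mouse P2Y2 receptor natively expressed in NG108-15 neuroblastoma x glioma hybrid cells. Calcium mobilization evoked by 3 uM UTP (ca. 50-80% of maximal effect) was read with the fluorescent Ca2+ dye Fura-2 on a fluorescence plate reader. IC50 was taken from inhibition of the UTP response.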

P2Y purinoceptor 2 [2] = target: P2Y purinoceptor 2 (Homo sapiens, UniProt P41231); assay: Antagonist activity at human recombinant P2Y2 receptor in 1321N1 cells assessed as inhibition of UTP-induced calcium mobilization; type: functional, cell-based
Method in brief: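 Human P2Y2 receptor recombinantly expressed in 1321N1 astrocytoma cells. Calcium mobilization evoked by 1 uM UTP (ca. 50-80% of maximal effect) was read with the fluorescent Ca2+ dye Fura-2 on a fluorescence plate reader. IC50 was taken from inhibition of the UTP response.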

P2Y purinoceptor 6 = P2Y purinoceptor 6 (Rattus norvegicus, UniProt Q63371); assay: Antagonist activity at rat P2Y6 receptor; type: functional
[3] = target: T1, Ectonucleoside triphosphate diphosphohydrolase 1 (Rattus norvegicus, UniProt P97687); assay: Inhibition of rat NTPDase 1
T1 sequence (P97687 whole entry): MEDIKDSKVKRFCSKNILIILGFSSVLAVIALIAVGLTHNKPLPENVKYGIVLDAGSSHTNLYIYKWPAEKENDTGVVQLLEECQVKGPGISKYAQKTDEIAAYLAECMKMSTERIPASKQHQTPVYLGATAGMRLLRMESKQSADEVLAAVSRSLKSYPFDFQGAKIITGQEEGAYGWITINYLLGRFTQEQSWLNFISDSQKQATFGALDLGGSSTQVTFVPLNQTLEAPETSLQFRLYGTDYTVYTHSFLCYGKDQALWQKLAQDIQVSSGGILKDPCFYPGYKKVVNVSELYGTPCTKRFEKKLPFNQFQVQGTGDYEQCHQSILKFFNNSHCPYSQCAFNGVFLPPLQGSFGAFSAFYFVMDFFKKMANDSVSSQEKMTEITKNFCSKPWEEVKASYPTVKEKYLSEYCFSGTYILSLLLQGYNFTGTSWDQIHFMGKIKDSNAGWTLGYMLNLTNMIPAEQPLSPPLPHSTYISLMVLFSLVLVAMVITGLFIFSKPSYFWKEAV

P2Y purinoceptor 4 = P2Y purinoceptor 4 (Homo sapiens, UniProt P51582); assay: Antagonist activity at human P2Y4 receptor; type: functional
5'-nucleotidase = target: T2, 5'-nucleotidase (Rattus norvegicus, UniProt P21588); assay: Inhibition of rat ecto-5'-nucleotidase
T2 sequence (P21588 whole entry): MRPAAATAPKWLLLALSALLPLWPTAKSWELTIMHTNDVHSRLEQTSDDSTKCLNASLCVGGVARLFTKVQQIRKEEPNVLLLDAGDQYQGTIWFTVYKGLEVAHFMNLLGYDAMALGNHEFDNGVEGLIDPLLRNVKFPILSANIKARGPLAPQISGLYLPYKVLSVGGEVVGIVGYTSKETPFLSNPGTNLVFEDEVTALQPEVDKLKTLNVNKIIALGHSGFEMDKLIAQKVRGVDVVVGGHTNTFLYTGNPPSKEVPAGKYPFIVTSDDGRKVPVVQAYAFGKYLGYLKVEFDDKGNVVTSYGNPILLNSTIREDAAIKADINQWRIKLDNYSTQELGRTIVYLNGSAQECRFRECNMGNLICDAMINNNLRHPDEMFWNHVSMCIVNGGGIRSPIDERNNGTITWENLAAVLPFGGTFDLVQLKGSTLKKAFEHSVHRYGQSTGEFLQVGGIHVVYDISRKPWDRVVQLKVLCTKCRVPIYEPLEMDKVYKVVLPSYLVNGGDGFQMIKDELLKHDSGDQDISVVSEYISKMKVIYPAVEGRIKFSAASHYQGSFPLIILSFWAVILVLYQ

P2Y purinoceptor 2 (Mus musculus, UniProt P35383), sequence (P35383 whole entry): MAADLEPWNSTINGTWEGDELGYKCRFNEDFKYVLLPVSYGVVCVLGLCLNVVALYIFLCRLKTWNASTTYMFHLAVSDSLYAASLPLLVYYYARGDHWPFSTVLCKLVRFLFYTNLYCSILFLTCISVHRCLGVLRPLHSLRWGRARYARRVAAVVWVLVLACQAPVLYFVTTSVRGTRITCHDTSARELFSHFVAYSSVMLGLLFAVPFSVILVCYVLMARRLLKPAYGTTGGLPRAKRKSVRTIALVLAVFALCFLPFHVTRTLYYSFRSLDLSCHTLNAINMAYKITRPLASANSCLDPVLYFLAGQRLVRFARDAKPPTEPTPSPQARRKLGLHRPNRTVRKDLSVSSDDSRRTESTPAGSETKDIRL
P2Y purinoceptor 2 (Homo sapiens, UniProt P41231), sequence (P41231 whole entry): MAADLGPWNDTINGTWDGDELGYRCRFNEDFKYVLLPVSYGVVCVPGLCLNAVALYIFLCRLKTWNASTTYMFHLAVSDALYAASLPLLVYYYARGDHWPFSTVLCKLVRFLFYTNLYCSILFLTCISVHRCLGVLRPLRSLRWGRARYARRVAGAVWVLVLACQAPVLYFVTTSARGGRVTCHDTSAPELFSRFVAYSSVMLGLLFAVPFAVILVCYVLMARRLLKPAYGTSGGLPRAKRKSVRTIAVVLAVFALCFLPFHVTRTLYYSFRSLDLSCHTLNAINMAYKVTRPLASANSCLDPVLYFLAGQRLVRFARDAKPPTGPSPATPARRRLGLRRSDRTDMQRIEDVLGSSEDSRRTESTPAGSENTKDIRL
P2Y purinoceptor 4, sequence (P51582 whole entry): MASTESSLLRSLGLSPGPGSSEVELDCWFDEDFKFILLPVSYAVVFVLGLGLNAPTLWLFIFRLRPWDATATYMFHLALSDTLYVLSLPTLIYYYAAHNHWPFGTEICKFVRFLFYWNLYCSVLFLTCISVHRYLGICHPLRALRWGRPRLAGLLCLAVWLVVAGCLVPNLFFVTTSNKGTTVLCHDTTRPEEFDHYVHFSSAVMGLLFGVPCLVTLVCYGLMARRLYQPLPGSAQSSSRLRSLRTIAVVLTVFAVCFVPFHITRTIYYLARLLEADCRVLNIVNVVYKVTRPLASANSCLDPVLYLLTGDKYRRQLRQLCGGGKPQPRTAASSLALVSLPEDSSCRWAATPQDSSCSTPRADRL
P2Y purinoceptor 6, sequence (Q63371 whole entry): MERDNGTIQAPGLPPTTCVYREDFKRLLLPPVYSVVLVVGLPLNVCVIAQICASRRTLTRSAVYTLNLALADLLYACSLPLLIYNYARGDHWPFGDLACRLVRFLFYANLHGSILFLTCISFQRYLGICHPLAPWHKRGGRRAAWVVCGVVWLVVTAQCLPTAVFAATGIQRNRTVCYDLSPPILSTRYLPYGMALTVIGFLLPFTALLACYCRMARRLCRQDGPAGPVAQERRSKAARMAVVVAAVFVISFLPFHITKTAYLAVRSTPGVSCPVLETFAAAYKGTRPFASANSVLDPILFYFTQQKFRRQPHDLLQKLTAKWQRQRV

Structure (SMILES) | IC50 (P2Y purinoceptor 2 [1]) [µM] | IC50 (P2Y purinoceptor 2 [2]) [µM] | also measured
Cc1ccc(Nc2cc(S(=O)(=O)O)c(N)c3c2C(=O)c2ccccc2C3=O)c(C)c1 | 9 | 5.43 | 
Cc1ccc(C)c(Nc2cc(S(=O)(=O)O)c(N)c3c2C(=O)c2ccccc2C3=O)c1 | 17 | 30.3 | 
Cc1ccccc1Nc1cc(S(=O)(=O)O)c(N)c2c1C(=O)c1ccccc1C2=O | 10 | 16.2 | 
COc1ccccc1Nc1cc(S(=O)(=O)O)c(N)c2c1C(=O)c1ccccc1C2=O | 9 | 9.82 | IC50 (P2Y purinoceptor 6): > 100 µM; Ki [3]: > 100 µM; IC50 (P2Y purinoceptor 4): 50 µM; Ki (5'-nucleotidase): > 100 µM
Nc1c(S(=O)(=O)O)cc(Nc2cccc(Cl)c2)c2c1C(=O)c1ccccc1C2=O | > 100 | > 30 | 
Nc1c(S(=O)(=O)O)cc(Nc2ccc(Cl)cc2)c2c1C(=O)c1ccccc1C2=O |  | 5.31 | 
CC(=O)Nc1ccc(Nc2cc(S(=O)(=O)O)c(N)c3c2C(=O)c2ccccc2C3=O)cc1 | 12 | 5.81 | 
CC(=O)c1ccc(Nc2cc(S(=O)(=O)O)c(N)c3c2C(=O)c2ccccc2C3=O)cc1 | > 100 |  | 
CCOc1ccc(Nc2cc(S(=O)(=O)O)c(N)c3c2C(=O)c2ccccc2C3=O)cc1 | 9 | 11.5 | 
COc1ccc(Nc2cc(S(=O)(=O)O)c(N)c3c2C(=O)c2ccccc2C3=O)cc1 | 17 | 11.5 | 
Nc1c(S(=O)(=O)O)cc(Nc2ccc(Nc3ccccc3)cc2)c2c1C(=O)c1ccccc1C2=O |  | 3.93 | 
CCc1ccccc1Nc1cc(S(=O)(=O)O)c(N)c2c1C(=O)c1ccccc1C2=O | 24 | 9.26 | 
Cc1cccc(Nc2cc(S(=O)(=O)O)c(N)c3c2C(=O)c2ccccc2C3=O)c1C | 14 | 7.95 | 
CCOc1ccccc1Nc1cc(S(=O)(=O)O)c(N)c2c1C(=O)c1ccccc1C2=O | 17 | 15 | 
Cc1ccc(Nc2cc(S(=O)(=O)O)c(N)c3c2C(=O)c2ccccc2C3=O)cc1 | 27 | 24.9 | 
Nc1c(S(=O)(=O)O)cc(Nc2cccc([N+](=O)[O-])c2)c2c1C(=O)c1ccccc1C2=O | > 100 |  | 
Cc1cccc(Nc2cc(S(=O)(=O)O)c(N)c3c2C(=O)c2ccccc2C3=O)c1 | 22 | 3.04 | 
Nc1c(S(=O)(=O)O)cc(Br)c2c1C(=O)c1ccccc1C2=O [BROMAMINIC ACID] | > 100 |  | 
Nc1c(S(=O)(=O)O)cc(Nc2ccc(Nc3nc(Cl)nc(Nc4cccc(S(=O)(=O)O)c4)n3)c(S(=O)(=O)O)c2)c2c1C(=O)c1ccccc1C2=O [RB 2] | 5 | 1.85 | 
